Laboratory results reported in ChEMBL document CHEMBL1275590, “Novel arylimidamides for treatment of visceral leishmaniasis” (Antimicrob Agents Chemother, 2010).

Tests used:
[1] = test system: Mus musculus; experiment: Hepatotoxicity in BALB/c mouse assessed as alkaline phosphatase level in serum at 20 mg/kg/day, iv administered for five days (Rvb= 134 U/L); assay type: toxicity, organism-based; parameters: route intravenous; conditions: in vivo
[2] = test system: Mus musculus; experiment: Hepatotoxicity in BALB/c mouse assessed as AST level in serum at 5 mg/kg/day, iv administered for five days (Rvb= 65 U/L); assay type: toxicity, organism-based; parameters: route intravenous; conditions: in vivo
[3] = test system: Mus musculus; experiment: Hepatotoxicity in BALB/c mouse assessed as AST level in serum at 50 mg/kg/day, po administered for five days (Rvb= 70 U/L); assay type: toxicity, organism-based; parameters: route oral; conditions: in vivo
[4] = Volume of distribution in Swiss Webster mouse at 1 mg/kg, iv by HPLC-MS/MS analysis; assay type: ADME, organism-based; parameters: dose 1 mg/kg, route intravenous; conditions: in vivo
Procedure, shortened: (§1)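 Male Swiss Webster mice (n = 3 per time point), single dose by oral gavage (sterile water solution) or tail-vein bolus i.v. (water diluted 1:1 with 2× saline, over ~10–20 s); dose volume 5 ml/kg. Terminal blood sampled from 5 min to 72 h postdose; plasma quantified by HPLC-MS/MS (positive-ion SRM). Noncompartmental analysis gave Cmax, Tmax, AUC0-∞, CL, Vss; bioavailability from p.o. versus i.v. exposure.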

[5] = Half life in human liver microsome by HPLC-MS/MS analysis in presence of 10 uM NADPH; assay type: ADME; conditions: liver microsomes
Procedure, shortened: (§2)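 Pooled liver microsomes (human, mouse, rat) with NADPH. Substrate added from DMSO to final 0.1, 1.0 or 10 μM, with 0.5% (vol/vol) organic solvent. Incubated at 37°C for up to 60 min. Stopped with 2 volumes of 7:1 methanol-water containing 0.1% TFA and 30 nM internal standard, then centrifuged. Remaining substrate was measured by HPLC-MS/MS, and t1/2 was obtained by one-phase exponential decay fit (t1/2 = 0.693/k).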

[6] = Half life in golden Syrian hamster liver microsome by HPLC-MS/MS analysis in presence of 1 uM NADPH; assay type: ADME, Mesocricetus auratus; conditions: liver microsomes
Procedure, shortened: (§3)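 Pooled liver microsomes with NADPH. Substrate at final 0.1, 1.0 and 10 μM with 0.5% DMSO, incubated up to 60 min at 37°C. Reactions were stopped with 7:1 methanol-water containing 0.1% TFA and 30 nM internal standard. Remaining substrate was measured by HPLC-MS/MS, and t1/2 came from a one-phase exponential decay fit.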

[7] = test system: Mus musculus; experiment: Renal toxicity in BALB/c mouse assessed as blood urea nitrogen level in serum at 50 mg/kg/day, po administered for five days (Rvb= 29 mg/dl); assay type: organism-based; parameters: route oral; conditions: in vivo
Procedure, shortened: (§4)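 Female BALB/c mice (n = 5 per dose), dosed once daily for 5 consecutive days p.o. (20 ml/kg) or i.v. (10 ml/kg) with compound in sterile water, prepared fresh daily under yellow light. Vehicle controls n = 5 per route. Clinical observations, body weights, serum chemistry and hematology on day 6 before necropsy; histopathology of formalin-fixed tissues. Chemistry analysed by one-way ANOVA with Dunnett's posttest.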

[8] = Half life in rat liver microsome by HPLC-MS/MS analysis in presence of 10 uM NADPH; assay type: ADME; conditions: liver microsomes; procedure, shortened: as §2
[9] = Half life in golden Syrian hamster liver microsomes by HPLC-MS/MS analysis in presence of 0.1 uM NADPH; assay type: ADME, Mesocricetus auratus, Microsome; procedure, shortened: as §3
[10] = test system: Leishmania major; experiment: Antileishmanial activity against intracellular Leishmania major amastigotes; assay type: functional, organism-based
[11] = test system: Mus musculus; experiment: Hepatotoxicity in BALB/c mouse assessed as ALT level in serum at 25 mg/kg/day, po administered for five days (Rvb= 36 U/L); assay type: toxicity, organism-based; parameters: route oral; conditions: in vivo
[12] = test system: Mus musculus; experiment: Renal toxicity in BALB/c mouse assessed as blood urea nitrogen level in serum at 25 mg/kg/day, po administered for five days (Rvb= 29 mg/dl); assay type: organism-based; parameters: route oral; conditions: in vivo; procedure, shortened: as §4
[13] = test system: Leishmania donovani; experiment: Antileishmanial activity against […] Leishmania donovani AG83-S infected in mouse J774 macrophage; assay type: functional, organism-based
[14] = test system: Mus musculus; experiment: Renal toxicity in BALB/c mouse assessed as phosphorus level in serum at 20 mg/kg/day, iv administered for five days (Rvb= 6.1 mg/dl); assay type: organism-based; parameters: route intravenous; conditions: in vivo; procedure, shortened: as §4
[15] = test system: Mus musculus; experiment: Toxicity in BALB/c mouse assessed as tremor at 100 mg/kg/day, ip after second dose; assay type: organism-based; parameters: route intraperitoneal; conditions: in vivo
Procedure, shortened: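 Acute overt toxicity was checked in uninfected female BALB/c mice before the efficacy work. Compounds were given intraperitoneally once daily for 5 days, and mice were watched for clinical signs such as ruffled fur, hypoactivity, tremors, ataxia and startle, and for survival.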

[16] = test system: Mus musculus; experiment: Hepatotoxicity in BALB/c mouse assessed as ALT level in serum at 50 mg/kg/day, po administered for five days (Rvb= 36 U/L); assay type: toxicity, organism-based; parameters: route oral; conditions: in vivo
[17] = test system: Mus musculus; experiment: Toxicity in BALB/c mouse assessed as occurrence of edema at 150 mg/kg/day, po; assay type: organism-based; parameters: route oral; conditions: in vivo; procedure, shortened: as §4
[18] = test system: Mus musculus; experiment: AUC (0 to infinity) in Swiss Webster mouse at 16.5 mg/kg, po by HPLC-MS/MS analysis; assay type: ADME, organism-based, Plasma; parameters: time infinity, dose 16.5 mg/kg, route oral; conditions: in vivo
Procedure, shortened: (§5)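 Male Swiss Webster mice, n = 3 per time point. For i.v., the compound was dissolved in sterile water, diluted 1:1 with 2× saline, and given as a tail-vein bolus over ~10–20 s. For p.o., it was given by gavage in sterile water. Dose volume was 5 ml/kg. Terminal plasma was taken from 5 min to 72 h and measured by HPLC-MS/MS (calibration 2.5–10,000 nM). Parameters came from noncompartmental analysis.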

[19] = test system: Mus musculus; experiment: (§6) Volume of distribution in Swiss Webster mouse at 66 mg/kg, po by HPLC-MS/MS analysis; assay type: ADME, organism-based; parameters: dose 66 mg/kg, route oral; conditions: in vivo; procedure, shortened: as §1
[20] = test system: Leishmania donovani; experiment: Antileishmanial activity against Leishmania donovani WR378 infected in golden Syrian hamster assessed as reduction in liver parasitemia at 30 mg/kg/day, po administered for five days; assay type: functional; conditions: 120 h
Procedure, shortened: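 11-day golden hamster VL model adapted from an 8-day method, using L. donovani WR378 metacyclic promastigotes. Dosing was oral, once daily for 5 days. Animals were euthanized on day 11 post-infection. Liver, spleen and femoral bone marrow (flushed with Schneider's medium) were harvested.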

[21] = Drug level in Swiss Webster mouse liver at 70 mg/kg, po after 2 hrs by HPLC/UV analysis; conditions: read-out: Drug uptake
[22] = Induction of mutagenicity in Salmonella serovar Typhimurium TA 98 assessed as number of revertant colonies at 500 ug by Ames assay; assay type: toxicity, Salmonella enterica subsp. enterica serovar Typhimurium
Procedure, shortened: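 Plate incorporation test, S. Typhimurium TA98 (and TA100), with or without Aroclor 1254-induced rat liver S9 (10% vol/vol). Compound dissolved in sterile water, serially diluted to 1–1,000 or 1–500 μg/plate. Positive controls: 2-nitrofluorene and sodium azide without S9, 2-aminoanthracene with S9; water and DMSO vehicle controls. Revertant colonies and background lawn scored; mutagen if mean revertants ≥2-fold solvent control. Single experiment.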

[23] = Cmax in Swiss Webster mouse at 5 mg/kg, iv by HPLC-MS/MS analysis; assay type: ADME, organism-based; parameters: dose 5 mg/kg, route intravenous; conditions: in vivo; procedure, shortened: as §5
[24] = Drug level in Swiss Webster mouse spleen at 70 mg/kg, po after 2 hrs by HPLC/UV analysis; conditions: read-out: Drug uptake
[25] = as §6; assay type: ADME, organism-based; parameters: dose 66 mg/kg, route oral; conditions: Swiss Webster, in vivo; procedure, shortened: as §1

Compound	Activity [1] [U/L]	Activity [2] [U/L]	Activity [3] [U/L]	Vd [4] [L/kg]	half-life [5] [h]	half-life [6] [h]	Activity [7] [mg/dL]	half-life [8] [h]	half-life [9] [h]	IC50 [10] [nM]	Activity [11] [U/L]	Activity [12] [mg/dL]	IC50 [13] [nM]	Activity [14] [mg/dL]	Activity [16] [U/L]	also measured
CCOc1cc(NC(=N)c2ccccn2)ccc1-c1ccc(-c2ccc(NC(=N)c3ccccn3)cc2OCC)o1	107	80	77	36	> 2	> 2	27	> 2	1.25	26	31	29	130	7.3	34	Activity [15]: Toxic; Activity [17]: Toxic; AUC [18]: 0.5 µM·h; Vd [19]: 71 L/kg
CC(C)Oc1cc(NC(=N)c2ccccn2)ccc1-c1ccc(-c2ccc(NC(=N)c3ccccn3)cc2OC(C)C)o1	104	76	90	14	> 2	> 2	25	> 2	0.65	14	44	27	90	6.5	45	inhibition in vivo at 30 mg/kg/day [20]: 75%; concentration at 2 h [21]: 45.8 µM; Activity [22]: 28; Cmax [23]: 10.4 µM; concentration at 2 h [24]: 43.1 µM; Tmax [25]: 4.98 min
